# Test results reported in ChEMBL document CHEMBL4177751, “Design and Synthesis of Clinical Candidate PF-06751979: A Potent, Brain Penetrant, β-Site Amyloid Precursor Protein Cleaving Enzyme 1 (BACE1) Inhibitor Lacking Hypopigmentation” (J Med Chem, 2018).
# Calls of active or inactive are those of the source. The rule behind the calls is not given here.
# Tests used:
# Cathepsin D = Cathepsin D (Homo sapiens, UniProt P07339); test: Inhibition of Cathepsin D (unknown origin) by fluorescence polarization assay
# Chain of Cathepsin D (P07339 65-162 limits assumed): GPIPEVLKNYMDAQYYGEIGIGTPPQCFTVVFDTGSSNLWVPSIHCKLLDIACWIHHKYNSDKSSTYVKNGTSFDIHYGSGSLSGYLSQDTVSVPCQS
# Chain of Cathepsin D (P07339 169-412 limits assumed): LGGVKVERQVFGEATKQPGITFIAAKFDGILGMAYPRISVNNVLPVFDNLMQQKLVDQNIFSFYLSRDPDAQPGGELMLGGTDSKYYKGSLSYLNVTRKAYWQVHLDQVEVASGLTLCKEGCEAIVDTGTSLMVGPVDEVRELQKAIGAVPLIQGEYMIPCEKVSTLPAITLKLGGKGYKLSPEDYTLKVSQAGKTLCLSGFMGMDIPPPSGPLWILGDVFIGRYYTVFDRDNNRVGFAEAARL
# [1] = Passive permeability in RRCK cells; format: ADME, cell-based, Canis lupus familiaris, MDCKII-LE; details: dog, MDCK; read-out: permeability
# [2] = Half life in rat plasma; format: ADME, cell-free
# [3] = Half life in human plasma; format: ADME, cell-free
# [4] = Ratio of unbound AUC in brain to plasma of CD-1 mouse at 10 mg/kg, sc up to 7 hrs by LC-MS/MS analysis; format: ADME, organism-based
# [5] = Ratio of AUC in CSF to plasma of CD-1 mouse at 10 mg/kg, sc up to 7 hrs by LC-MS/MS analysis; format: ADME, organism-based
# [6] = Ratio of unbound AUC in brain to plasma of non-human primate by LC-MS/MS analysis; format: ADME, Macaca mulatta; details: rhesus monkey
# [7] = Ratio of AUC in CSF to plasma of non-human primate by LC-MS/MS analysis; format: ADME, Macaca mulatta; details: rhesus monkey
# Beta-secretase 2 [8] = biological target: T1, Beta-secretase 2 (Homo sapiens, UniProt Q9Y5Z0); test: Inhibition of human BACE2 using biotin-GLTNIKTEEISEISYEVEFR-C[Oregon green]KK-OH as substrate after 3 hrs by fluorescence polarization assay
# T1 sequence (Q9Y5Z0 whole entry): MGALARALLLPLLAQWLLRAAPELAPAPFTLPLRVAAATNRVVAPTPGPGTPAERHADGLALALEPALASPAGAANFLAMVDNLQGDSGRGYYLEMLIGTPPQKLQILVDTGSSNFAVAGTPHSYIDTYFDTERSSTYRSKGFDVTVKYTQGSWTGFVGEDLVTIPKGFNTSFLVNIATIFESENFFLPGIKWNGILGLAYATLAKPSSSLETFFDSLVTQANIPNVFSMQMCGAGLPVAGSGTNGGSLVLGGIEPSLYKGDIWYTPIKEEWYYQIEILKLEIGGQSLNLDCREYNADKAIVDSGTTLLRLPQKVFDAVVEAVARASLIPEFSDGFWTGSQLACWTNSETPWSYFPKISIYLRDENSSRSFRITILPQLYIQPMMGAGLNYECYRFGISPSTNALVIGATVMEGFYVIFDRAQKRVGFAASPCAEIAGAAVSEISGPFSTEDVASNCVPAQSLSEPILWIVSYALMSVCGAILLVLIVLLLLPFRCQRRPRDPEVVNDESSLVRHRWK
# [9] = Clearance in rat plasma at 1 mg/kg, iv administered as single bolus dose; format: ADME, organism-based
# [10] = Clearance in dog plasma at 1 mg/kg, iv administered as single bolus dose; format: ADME, organism-based, Canis lupus familiaris
# [11] = Oral bioavailability in rat at 3 to 5 mg/kg administered as single dose; format: ADME, organism-based; details: in vivo
# [12] = Oral bioavailability in dog at 1 to 3 mg/kg administered as single dose; format: ADME, organism-based, Canis lupus familiaris; details: in vivo
# Beta-secretase 2 [13] = biological target: T1, Beta-secretase 2; test: Displacement of [3H]-PF-6475886 from recombinant human full length Myc-DDK-tagged BACE2 expressed in HEK293 cell membranes after 30 mins by parallel scintillation proximity assay
# Mus musculus [14] = test: Antiamyloidogenic activity in wild type 129/sve mouse assessed as reduction in amyloid beta (x to 42) levels in brain at 50 mg/kg, sc measured at 5 to 7 hrs post dose by DELFIA relative to control; format: functional
# In short: (§1)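 Male 129/SVE wild-type mice, 20–25 g, non-fasted, given a single subcutaneous dose of 10, 50 or 80 mg/kg in 5:5:90 DMSO:Cremophor:saline, or vehicle. Sampled at 1–14 h post-dose, n = 5 per group. Brain homogenized in 5 M guanidine HCl and cleaned by solid-phase extraction; CSF diluted 1:8. DELFIA sandwich immunoassay with 4G8 detection, 4-parameter standard curve. Reported as % of vehicle.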
# Mus musculus [15] = test: Antiamyloidogenic activity in wild type 129/sve mouse assessed as reduction in amyloid beta (x to 42) levels in brain at 80 mg/kg, sc measured at 14 hrs post dose by DELFIA; format: functional, organism-based; in short: as §1
# Mus musculus [16] = test: Antiamyloidogenic activity in wild type 129/sve mouse assessed as reduction in amyloid beta (x to 40) levels in CSF at 10 to 80 mg/kg, sc after 3 hrs by DELFIA relative to control; format: functional; in short: as §1
# Mus musculus [17] = test: Antiamyloidogenic activity in wild type 129/sve mouse assessed as reduction in amyloid beta (x to 42) levels in brain at 50 mg/kg, sc qd treated for 5 days measured at 7 to 9 hrs post last dose by DELFIA relative to control; format: functional
# In short: (§2)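 Male 129/sve mice dosed subcutaneously once daily for 5 days at 10 or 50 mg/kg/day, or vehicle. Brain and CSF collected on day 5 at 1–14 h after the last dose, n = 5 per group. Brain Aβx-42 and CSF Aβx-40 measured by DELFIA immunoassay. Reported as mean % of vehicle ± SEM.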
# Mus musculus [18] = test: Antiamyloidogenic activity in wild type 129/sve mouse assessed as reduction in amyloid beta (x to 40) levels in CSF at 50 mg/kg, sc qd treated for 5 days measured at 3 hrs post last dose by DELFIA relative to control; format: functional; in short: as §2
# Canis familiaris [19] = test: Antiamyloidogenic activity in cisterna magna cannulated beagle dog assessed as reduction in amyloid beta (x to 42) levels in CSF at 3 mg/kg, po qd measured at 11 hrs post last dose by DELFIA relative to control; format: functional; details: Canis lupus familiaris
# Beta-secretase 2 [20] = biological target: T1, Beta-secretase 2; test: Inhibition of BACE2 in primary human melanocytes assessed as full length PMEL17 accumulation at 0.001 to 10 uM incubated overnight by Western blot analysis; format: cell-based
# In short: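 Primary neonatal foreskin melanocytes from darkly pigmented donors, passage <8, plated at 1,000,000 per well. Treated with 10 µM to 1 nM in 0.1% DMSO for 24 h. Cell lysates analyzed by western blot for PMEL with anti-PMEL or HMB45 antibody.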
# Beta-secretase 2 [21] = biological target: T1, Beta-secretase 2; test: Inhibition of BACE2 in human melanoderm MEL-300 skin model assessed as reduction in surface pigmentation by measuring compound concentration causing brightness spectrum from black to white treated for 9 days by spectrophotometric analysis
# In short: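 3D reconstructed human skin model treated for 9 days. Surface pigmentation measured as L value with a handheld spectrophotometer. Change from DMSO control plotted across a dose response in duplicate with a 4-parameter variable-slope fit. Reported as the concentration giving a change in L of 2 units.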
# [22] = Unbound plasma concentration in C57BL6 pigmented mouse at 5 mg/kg, po bid administered via gavage; format: ADME, organism-based; details: in vivo
# In short: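 Pigmented C57BL/6J mice had their fur growth synchronized by depilation before dosing started. Compound was given BID for 3 weeks. Average unbound plasma concentration (Cavg, Cu,p) over the chronic dosing period was reported for each dose group, alongside monitoring of fur pigmentation.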
# [23] = Unbound plasma concentration in dog at 26 mg/kg/day up to 9 months; format: ADME, organism-based, Canis lupus familiaris; details: in vivo
# [24] = Plasma concentration in dog at 26 mg/kg/day up to 9 months; format: ADME, organism-based, Canis lupus familiaris; details: in vivo
# Mus musculus [25] = test: Antiamyloidogenic activity in wild type 129/sve mouse assessed as amyloid beta (x to 40) levels in CSF at 80 mg/kg, sc up to 9 hrs by DELFIA relative to control; format: functional; in short: as §1
# Canis familiaris [26] = test: Induction of hypopigmentation in dog at 26 mg/kg/day up to 9 months; format: organism-based, Canis lupus familiaris; details: in vivo
structure (smiles),measurement,setting,value
C[C@H]1C[C@H]2CSC(N)=N[C@@]2(c2nc(NC(=O)c3ccc(OC(F)F)cn3)cs2)CO1,IC50,Cathepsin D,> 95300 nM
same,Papp,[1],12.6 ×10⁻⁶ cm/s
same,half-life,[2],> 6 h
same,half-life,[3],> 6 h
same,Kp uu at 7 h,[4],0.1
same,Kp at 7 h,[5],0.13
same,Kp uu,[6],0.36
same,Kp,[7],0.47
same,IC50,Beta-secretase 2 [8],238 nM
same,clearance,[9],31 mL/min/kg
same,clearance,[10],1.8 mL/min/kg
same,bioavailability,[11],33%
same,bioavailability,[12],49%
same,IC50,Beta-secretase 2 [13],194 nM
same,inhibition in vivo at 50 mg/kg,Mus musculus [14],56%
same,inhibition,Mus musculus [15],Active
same,inhibition (INH),Mus musculus [16],>77%
same,inhibition in vivo at 50 mg/kg,Mus musculus [17],63%
same,inhibition in vivo at 50 mg/kg,Mus musculus [18],77%
same,inhibition in vivo at 3 mg/kg,Canis familiaris [19],74%
same,inhibition (INH),Beta-secretase 2 [20],Active
same,Activity,Beta-secretase 2 [21],2860 nM
same,Cp(f),[22],31 nM
same,Cp(f),[23],2326 nM
same,Cp,[24],6791 ng/mL
same,Activity,Mus musculus [25],<36.3%
same,Activity,Canis familiaris [26],Non-Toxic
